Screens: PubChem BioAssay, Broad Institute
F508del corr – F508del CFTR correction, initial screen, CFBE line, single point; CFBE cells, YFP halide quenching; stimulated with forskolin plus potentiator P3; % fluorescence drop versus neutral controls; activity (quench increase), % at 7.58 µM; 350,000 tested, 0.36% active;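 active means mean added fluorescence quench of at least 8% versus neutral control, with both replicates also reaching 8%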;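 further: cells transiently co-express mutant CFTR-F508del with the halide-sensitive YFP; corrector assay measuring rescue of mutant channel to the surface after 24 h compound exposure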
E-selectin induc – E-selectin induction in HUVECs, primary screen, imaging, HUVEC, immunofluorescence imaging, single point. AID 686992, 2013. normalized: neutral wells 0, TNF-alpha wells 100. P16581. activation, % at 7.58 µM. 260,000 tested, 0.37% active;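 active means mean E-selectin-positive cell signal at least 10% of the positive control, reached in at least 60% of replicates, without over 20% cell loss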
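material = human umbilical vein endothelial cells (HUVEC), E-selectin induction | quantity = 3,000 cells/well | medium = EGM-2 growth medium on 0.1% gelatin-coated wells | technique = immunofluorescence imaging | read-out basis = % PE-positive cells | control set = TNF-alpha positive control, DMSO neutral control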
HIV Env fusion – inhibitors of HIV-1 Env-driven cell-cell fusion, primary screen, HeLa-JRFL effector, CEM21 target cells, luciferase; AID 651610, 2012; 360,000 tested, 1.1% active; inhibition, % at 12.3 µM;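 active means mean replicate inhibition score of at least 50 and every replicate individually at or above 50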
FGF22 binding – binders of human FGF22 protein, primary screen, FGF22 synaptogenesis inhibitor project, biophysical, thermal shift, single point; Fibroblast growth factor 22 (Homo sapiens), Q9HCT0; recombinant FGF22 thermal shift, SYPRO orange fluorescence; percent of sucrose octasulfate shift, DMSO zero; 340,000 tested, 1.5% active; activity (Tm shift, normalised), % at 9.99 µM;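 active means mean Tm shift, scaled 0 neutral to 100 positive control, at about 1.3% or above, every replicate too, limit read from the data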
Target sequence (Q9HCT0 whole entry, looked up): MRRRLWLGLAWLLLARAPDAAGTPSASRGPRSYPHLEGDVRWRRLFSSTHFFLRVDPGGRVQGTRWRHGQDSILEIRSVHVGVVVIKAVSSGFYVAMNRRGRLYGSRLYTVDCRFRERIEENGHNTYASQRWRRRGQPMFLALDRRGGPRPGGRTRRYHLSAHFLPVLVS
S100A4 MyoIIA – inhibitors of S100A4-myosin IIA peptide binding, primary screen, biochemical, fluorescence polarization, TAMRA-MyoIIA peptide. inhibition, % at 10.7 µM. Protein S100-A4 (Homo sapiens), P26447. 360,000 tested, 0.14% active;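 active means mean inhibition of at least 70% across replicates, with every replicate also reaching that level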
Target sequence (P26447 whole entry, looked up): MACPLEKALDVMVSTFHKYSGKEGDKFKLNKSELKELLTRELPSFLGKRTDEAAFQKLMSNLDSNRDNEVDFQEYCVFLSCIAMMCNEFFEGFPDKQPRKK
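Compound dosing: one dose per compound; test system: human S100A4 monomer with TAMRA-labelled myosin IIA peptide; probe or stimulus: TAMRA-labelled myosin IIA heavy-chain peptide probe, 5 nM; medium: HEPES buffer with Ca2+, pH 7.2; schedule: 5 min incubation before reading; benchmarks: neutral control DMSO, positive control TFP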
Of the large screens only hits and unclear results are named; the others gave an inactive call; [ ] = remark or other dose. In the library only some 2.7% were active in any assay of this set; here they are far more common.

Cc1c(C)c2ccc(OCC(=O)Nc3ccccn3)c(C)c2oc1=O	HIV Env fusion 83 (no result: E-selectin induc)
C[C@@H]1CN([C@H](C)CO)C(=O)c2cccc(NC(=O)Nc3ccc4c(c3)OCO4)c2O[C@@H]1CN(C)C(=O)NC1CCCCC1	none (no result: HIV Env fusion)
CNC(=S)N1N=C(c2ccc(Br)cc2)CC1c1ccc(OC)cc1 (stereo not given)	none (no result: F508del corr, E-selectin induc, FGF22 binding, S100A4 MyoIIA)
CC1CCCC(C)N1CCCNC(=O)c1nn(C)c2c1CSc1ccccc1-2 (stereo not given)	HIV Env fusion 80 (no result: E-selectin induc)
O=C(c1ccc(Cl)c(Cl)c1)N1CCC(=O)N([C@H](COCc2ccccc2)Cc2ccccc2)CC1	HIV Env fusion 64
O=C(NCC[C@@H]1CC[C@@H](NC(=O)C2CCCCC2)[C@H](CO)O1)c1ccc(F)cc1	none
CCCCCCn1c(=O)[nH]c2c(c1=O)CCC2	none
C[C@@H]1CN([C@@H](C)CO)C(=O)c2cc(NC(=O)Cn3cnnn3)ccc2O[C@H]1CN(C)C(=O)Nc1ccccc1	none
CO[C@H]1CN(C)C(=O)c2ccc(NC(=O)Nc3cccc(F)c3)cc2OC[C@H](C)NC[C@H]1C	HIV Env fusion 75[16.7 µM]
C[C@@H]1CN([C@H](C)CO)C(=O)c2ccccc2-c2ccccc2CO[C@H]1CN(C)S(=O)(=O)c1ccc(Cl)cc1	none
COc1cc(-c2cc(OC)c(O)c(OC)c2)cc(OC)c1O	HIV Env fusion 78
COCCCN=C1NN=C(c2cc(C)n(-c3ccccc3)c2C)CS1	none (no result: E-selectin induc)
C[C@@H]1CN([C@@H](C)CO)C(=O)c2cc(NS(=O)(=O)c3ccc(Cl)cc3)ccc2O[C@@H](C)CCCCO[C@H]1CN(C)S(=O)(=O)c1cn(C)cn1	FGF22 binding 1.4 (no result: E-selectin induc)
COc1ccc(CNC(=O)c2cc3c(c(-c4cccc(-c5cccc(C#N)c5)c4)n2)[C@H](CCO)N([S@@](=O)C(C)(C)C)C3)cc1	E-selectin induc 54.5
COc1ccc(S(=O)(=O)Nc2ccc3c(c2)C(=O)N([C@@H](C)CO)C[C@H](C)[C@@H](CN(C)C(=O)CCC(F)(F)F)OCCCC[C@H](C)O3)cc1	none
Cc1ccc(S(=O)(=O)N[C@@H]2C=C[C@@H](CC(=O)N3CCc4ccccc4C3)O[C@H]2CO)cc1	none
C[C@@H]1CCCCO[C@H](CN(C)C(=O)Nc2ccc(F)cc2)[C@@H](C)CN([C@H](C)CO)C(=O)c2cc(NC(=O)Nc3ccc(C(F)(F)F)cc3)ccc2O1	none
CC(=O)Nc1ccc(NC(=O)CN(c2ccc(C34CC5CC(CC(C5)C3)C4)cc2)S(C)(=O)=O)cc1	HIV Env fusion 92.9 (no result: F508del corr, E-selectin induc, FGF22 binding, S100A4 MyoIIA)
O=C(Cc1ccccn1)NCC[C@@H]1CC[C@H](NC(=O)Nc2ccc(C(F)(F)F)cc2)[C@H](CO)O1	F508del corr 12.0
CC(C)(C)N1C(=O)[C@H]2[C@@H](c3ccc(Br)cc3)N3C(=O)N(c4ccccc4)C(=O)[C@@]3(Cc3ccccc3)[C@H]2C1=O	HIV Env fusion 68
Cc1ccc(S(=O)(=O)Nc2ccc3c(c2)C(=O)N([C@@H](C)CO)C[C@H](C)[C@@H](CN(C)S(=O)(=O)c2ccc(Cl)cc2)OCCCC[C@@H](C)O3)cc1	FGF22 binding 28 (no result: S100A4 MyoIIA)
CCc1ccc(N2C(=O)CN(CC(=O)OC)C2=S)cc1	none (no result: E-selectin induc)
CNC[C@H]1Oc2c(NC(=O)C3CCCCC3)cccc2C(=O)N([C@@H](C)CO)C[C@H]1C	none
NC(=S)NN=Cc1nccc2c(C(F)(F)F)cccc12	HIV Env fusion inconclusive
COc1ccc(N=C2NN=C(c3c(C)[nH]c4ccccc34)CS2)cc1	FGF22 binding 43
Cc1ccc(NC(=O)c2ccc(Br)o2)c([N+](=O)[O-])c1	none (no result: E-selectin induc)
CC(C)OCCCNc1ncnc2c1[nH]c1ccccc12	HIV Env fusion 77.9 (no result: F508del corr, E-selectin induc, FGF22 binding, S100A4 MyoIIA)
CO[C@@H]1CN(C)C(=O)c2ccc(NC(=O)Nc3ccc(F)cc3)cc2OC[C@@H](C)N(C(=O)c2ccc(F)cc2)C[C@H]1C	E-selectin induc 44 (no result: HIV Env fusion)
O=C(Cn1sc2ccccc2c1=O)Nc1ccc(F)cc1	FGF22 binding 43
CCc1nc(N2CCCCC2)c2oc3ccccc3c2n1	HIV Env fusion 69.1 (no result: F508del corr, E-selectin induc, FGF22 binding, S100A4 MyoIIA)
CO[C@@]1(NC(=O)CSCC#N)C(=O)N2C(C(=O)O)=C(CSc3nnnn3C)CS[C@@H]21	FGF22 binding 1.5
COc1ccc(S(=O)(=O)Nc2ccc3c(c2)C(=O)N([C@@H](C)CO)C[C@H](C)[C@H](CN(C)C(=O)NC(C)C)OCCCC[C@H](C)O3)cc1	HIV Env fusion 93[16.7 µM]
CN1C(=O)NC(c2ccccc2[N+](=O)[O-])C2=C1CC(C)(C)CC2=O (stereo not given)	none (no result: E-selectin induc)
O=C(Nc1ccc(Cl)cc1)Nc1ccccc1NS(=O)(=O)c1cccs1	none
C[C@H]1CCCCO[C@H](CN(C)Cc2ccccc2)[C@@H](C)CN([C@@H](C)CO)C(=O)c2cc(NS(=O)(=O)c3cn(C)cn3)ccc2O1	none (no result: FGF22 binding)
COc1ccccc1-c1cn(CC[C@H]2CC[C@H](NC(=O)NC(C)C)[C@@H](CO)O2)nn1	none
NC(=O)c1ccc(N2CCN(c3ccc(O)cc3)CC2)c([N+](=O)[O-])c1	HIV Env fusion 65.5 (no result: F508del corr, E-selectin induc, FGF22 binding, S100A4 MyoIIA)
CN(C)C(=O)C[C@@H]1C[C@H]2c3cc(NC(=O)C4CCC4)ccc3O[C@H]2[C@@H](CO)O1	none
CC(=O)c1sc(Nc2nc3ccc(F)cc3s2)nc1C	none (no result: F508del corr, E-selectin induc, FGF22 binding, S100A4 MyoIIA)
N#Cc1ccc(OCC(=O)N/N=C(\CCC(=O)O)c2cccs2)cc1	FGF22 binding 43 (no result: E-selectin induc)
C[C@H]1CN([C@@H](C)CO)C(=O)c2cc(NC(=O)Nc3ccc4c(c3)OCO4)ccc2O[C@H]1CN(C)C(=O)Nc1ccc(F)cc1	none (no result: S100A4 MyoIIA)
